Data set [1] is described as follows: AUC in mouse at 30 umol/kg, po. Type of data set: ADME. The settings on record: in vivo.
Data set [2] is described as follows: Inhibition of PI3Kalpha mutant in human BT474 cells assessed as decrease in AKT phosphorylation at Thr308 after 2 hrs. Type of data set: cell-based. To be noted: BT-474, 2 h.
The nature of data set [3]: Intrinsic clearance in human hepatocytes assessed per million cells. The format is ADME, cell-based, Hepatocyte. To be noted: read-out: CLH.
Data set [4] is described as follows: Apparent permeability across apical to basolateral side in human Caco2 cells. To be noted: Caco-2. Background: Passage across Caco-2 layers is used to estimate intestinal permeability.
The nature of data set [5]: Lipophilicity, log D of the compound at pH 7.4. The settings on record: buffer.
Data set [6] concerns the target T1, Phosphatidylinositol 4,5-bisphosphate 3-kinase catalytic subunit beta isoform (Homo sapiens, UniProt P42338). In words: Inhibition of PI3Kbeta in PTEN-deficient human MDA-MB-468 cells assessed as decrease in AKT phosphorylation at Ser473 measured after 2 hrs.
The species entered for a further data set is Homo sapiens. In words: Selectivity ratio of IC50 for PI3Kalpha mutant in human BT474 cells to IC50 for PI3Kbeta in PTEN-deficient human MDA-MB-468 cells. Type of data set: cell-based. The gist of the method:
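Ratio of two cellular IC50s. PI3Kα IC50 is from inhibition of AKT Thr308 phosphorylation in PIK3CA-mutant human breast ductal carcinoma BT474 cells. PI3Kβ IC50 is from inhibition of AKT Ser473 phosphorylation in PTEN-null breast adenocarcinoma MDA-MB-468 cells.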

In data set [7] the target is T1, Phosphatidylinositol 4,5-bisphosphate 3-kinase catalytic subunit beta isoform. In words: Inhibition of recombinant human PI3Kbeta using PIP2 as substrate preincubated for 20 mins followed by substrate addition measured after 80 mins in presence of ATP by Kinase Glo luminescence assay. (Kinase-Glo reads ATP consumption through a luciferase reaction.)
Data set [8] has as its target Phosphatidylinositol 4,5-bisphosphate 3-kinase catalytic subunit gamma isoform (Homo sapiens, UniProt P48736). In words: Inhibition of recombinant human PI3Kgamma using PIP2 as substrate preincubated for 20 mins followed by substrate addition measured after 80 mins in presence of ATP by Kinase Glo luminescence assay. The gist of the method: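 Enzyme IC50 against PI3Kγ, single determination (n=1).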

The target of data set [9] is Phosphatidylinositol 4,5-bisphosphate 3-kinase catalytic subunit alpha isoform (Homo sapiens, UniProt P42336). In words: Inhibition of recombinant human PI3Kalpha using PIP2 as substrate preincubated for 20 mins followed by substrate addition measured after 80 mins in presence of ATP by Kinase Glo luminescence assay.
Chain of Phosphatidylinositol 4,5-bisphosphate 3-kinase catalytic subunit alpha isoform (P42336 whole entry, canonical isoform): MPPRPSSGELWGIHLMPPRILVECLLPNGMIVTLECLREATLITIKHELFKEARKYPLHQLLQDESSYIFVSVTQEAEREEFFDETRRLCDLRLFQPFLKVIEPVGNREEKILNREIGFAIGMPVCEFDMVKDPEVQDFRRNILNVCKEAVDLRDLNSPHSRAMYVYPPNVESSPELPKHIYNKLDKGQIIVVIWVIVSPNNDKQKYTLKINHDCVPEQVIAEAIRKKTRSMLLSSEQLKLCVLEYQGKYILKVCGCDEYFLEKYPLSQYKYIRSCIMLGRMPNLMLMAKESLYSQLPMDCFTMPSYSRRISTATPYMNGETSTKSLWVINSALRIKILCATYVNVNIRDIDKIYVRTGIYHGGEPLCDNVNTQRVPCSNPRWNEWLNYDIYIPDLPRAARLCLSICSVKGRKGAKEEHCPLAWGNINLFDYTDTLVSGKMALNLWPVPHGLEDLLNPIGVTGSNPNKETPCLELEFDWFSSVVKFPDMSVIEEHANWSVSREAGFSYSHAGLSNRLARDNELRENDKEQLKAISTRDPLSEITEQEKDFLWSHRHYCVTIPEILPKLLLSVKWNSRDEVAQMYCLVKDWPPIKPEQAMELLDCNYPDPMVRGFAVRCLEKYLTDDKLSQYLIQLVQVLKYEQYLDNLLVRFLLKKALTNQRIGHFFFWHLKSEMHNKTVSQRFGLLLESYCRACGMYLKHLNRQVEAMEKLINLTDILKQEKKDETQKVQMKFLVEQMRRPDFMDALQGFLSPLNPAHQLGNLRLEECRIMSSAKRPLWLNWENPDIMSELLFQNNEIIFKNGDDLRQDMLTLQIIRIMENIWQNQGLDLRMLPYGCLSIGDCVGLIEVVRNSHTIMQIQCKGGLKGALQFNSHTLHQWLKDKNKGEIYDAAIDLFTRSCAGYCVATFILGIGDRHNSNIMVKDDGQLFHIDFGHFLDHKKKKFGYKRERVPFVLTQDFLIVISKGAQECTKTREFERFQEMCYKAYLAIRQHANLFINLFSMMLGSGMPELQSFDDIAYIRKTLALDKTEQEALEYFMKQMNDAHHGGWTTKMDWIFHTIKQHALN
Data set [10] concerns the target T2, Phosphatidylinositol 4,5-bisphosphate 3-kinase catalytic subunit delta isoform (Homo sapiens, UniProt O00329).
T2 sequence (O00329 whole entry): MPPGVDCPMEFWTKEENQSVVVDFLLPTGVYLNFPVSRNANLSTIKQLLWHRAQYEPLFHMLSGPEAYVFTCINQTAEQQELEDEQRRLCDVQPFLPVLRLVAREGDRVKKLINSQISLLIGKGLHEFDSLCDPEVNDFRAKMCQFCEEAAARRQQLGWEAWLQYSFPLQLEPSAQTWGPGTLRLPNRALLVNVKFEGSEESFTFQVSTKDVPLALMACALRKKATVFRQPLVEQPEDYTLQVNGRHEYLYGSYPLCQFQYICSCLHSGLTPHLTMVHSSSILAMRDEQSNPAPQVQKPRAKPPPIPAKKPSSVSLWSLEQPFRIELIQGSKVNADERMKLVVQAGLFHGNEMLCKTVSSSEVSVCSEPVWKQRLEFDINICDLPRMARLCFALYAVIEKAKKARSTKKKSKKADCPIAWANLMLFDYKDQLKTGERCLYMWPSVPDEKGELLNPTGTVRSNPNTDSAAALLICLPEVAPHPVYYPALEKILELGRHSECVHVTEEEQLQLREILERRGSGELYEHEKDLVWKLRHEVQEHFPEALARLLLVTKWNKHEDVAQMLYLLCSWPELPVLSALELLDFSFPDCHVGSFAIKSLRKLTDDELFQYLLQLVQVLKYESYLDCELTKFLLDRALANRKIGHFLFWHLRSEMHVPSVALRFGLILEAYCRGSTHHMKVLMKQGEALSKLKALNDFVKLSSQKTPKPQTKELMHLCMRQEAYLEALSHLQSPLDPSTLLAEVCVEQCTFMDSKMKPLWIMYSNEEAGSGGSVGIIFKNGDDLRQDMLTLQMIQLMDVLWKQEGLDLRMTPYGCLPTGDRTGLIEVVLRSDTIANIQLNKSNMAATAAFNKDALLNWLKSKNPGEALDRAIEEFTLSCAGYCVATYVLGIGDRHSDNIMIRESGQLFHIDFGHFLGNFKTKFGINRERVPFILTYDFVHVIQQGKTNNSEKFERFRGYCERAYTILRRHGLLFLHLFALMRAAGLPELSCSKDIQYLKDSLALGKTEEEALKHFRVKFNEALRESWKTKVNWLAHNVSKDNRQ
In words: Inhibition of recombinant human PI3Kdelta using PIP2 as substrate preincubated for 20 mins followed by substrate addition measured after 80 mins in presence of ATP by Kinase Glo luminescence assay.

Data set [11] can be described thus: Intrinsic clearance in mouse hepatocytes assessed per million cells. The format is ADME, cell-based, Hepatocyte. The settings on record: read-out: CLH. Put shortly:
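Intrinsic clearance measured in mouse or dog hepatocytes, expressed as CL_int in […].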

Data set [12] is described as follows: Volume of distribution at steady state in mouse blood at 5 umol/kg, iv or 30 umol/kg, po. To be noted: read-out: Vdss. The format is ADME, organism-based.
A short description of data set [13]: Oral bioavailability in mouse blood at 30 umol/kg. Type of data set: ADME, organism-based.
Data set [14] in a line: Fraction unbound in human plasma. The format is ADME, cell-free. The gist of the method: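 Plasma protein binding in mouse, dog or human plasma, reported as fraction unbound (%).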
A short description of data set [15]: Clearance in mouse blood at 5 umol/kg, iv or 30 umol/kg, po. The format is ADME, organism-based.

T1 sequence (P42338 whole entry, canonical isoform): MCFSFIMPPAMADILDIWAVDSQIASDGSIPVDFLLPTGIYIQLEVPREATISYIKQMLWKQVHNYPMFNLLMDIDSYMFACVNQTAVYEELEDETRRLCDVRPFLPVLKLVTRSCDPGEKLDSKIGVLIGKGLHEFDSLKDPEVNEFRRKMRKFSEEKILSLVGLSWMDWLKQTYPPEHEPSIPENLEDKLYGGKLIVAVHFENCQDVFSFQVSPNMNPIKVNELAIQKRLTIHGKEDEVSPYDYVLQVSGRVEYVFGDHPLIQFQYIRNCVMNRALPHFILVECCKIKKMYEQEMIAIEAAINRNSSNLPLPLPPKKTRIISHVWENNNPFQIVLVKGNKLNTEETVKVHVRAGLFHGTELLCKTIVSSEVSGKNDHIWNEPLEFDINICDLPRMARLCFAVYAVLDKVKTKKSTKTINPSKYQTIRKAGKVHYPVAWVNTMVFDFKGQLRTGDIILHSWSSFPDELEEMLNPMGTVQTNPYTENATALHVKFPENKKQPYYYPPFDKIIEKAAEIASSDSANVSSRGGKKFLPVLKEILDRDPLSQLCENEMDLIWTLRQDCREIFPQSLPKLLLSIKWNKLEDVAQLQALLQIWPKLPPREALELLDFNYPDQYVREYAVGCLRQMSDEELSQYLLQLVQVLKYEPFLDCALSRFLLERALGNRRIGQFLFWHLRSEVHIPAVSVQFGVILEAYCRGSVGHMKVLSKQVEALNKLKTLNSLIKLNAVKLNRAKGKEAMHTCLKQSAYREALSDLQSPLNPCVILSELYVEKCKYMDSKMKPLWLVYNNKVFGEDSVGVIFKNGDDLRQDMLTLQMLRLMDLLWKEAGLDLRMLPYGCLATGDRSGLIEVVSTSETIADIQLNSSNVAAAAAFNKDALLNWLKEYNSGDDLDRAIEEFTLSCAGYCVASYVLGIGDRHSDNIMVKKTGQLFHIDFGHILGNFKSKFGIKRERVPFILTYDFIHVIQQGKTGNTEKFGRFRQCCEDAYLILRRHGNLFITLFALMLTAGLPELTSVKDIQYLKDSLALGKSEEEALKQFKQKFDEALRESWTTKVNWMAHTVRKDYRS
Chain of Phosphatidylinositol 4,5-bisphosphate 3-kinase catalytic subunit gamma isoform (P48736 whole entry, canonical isoform): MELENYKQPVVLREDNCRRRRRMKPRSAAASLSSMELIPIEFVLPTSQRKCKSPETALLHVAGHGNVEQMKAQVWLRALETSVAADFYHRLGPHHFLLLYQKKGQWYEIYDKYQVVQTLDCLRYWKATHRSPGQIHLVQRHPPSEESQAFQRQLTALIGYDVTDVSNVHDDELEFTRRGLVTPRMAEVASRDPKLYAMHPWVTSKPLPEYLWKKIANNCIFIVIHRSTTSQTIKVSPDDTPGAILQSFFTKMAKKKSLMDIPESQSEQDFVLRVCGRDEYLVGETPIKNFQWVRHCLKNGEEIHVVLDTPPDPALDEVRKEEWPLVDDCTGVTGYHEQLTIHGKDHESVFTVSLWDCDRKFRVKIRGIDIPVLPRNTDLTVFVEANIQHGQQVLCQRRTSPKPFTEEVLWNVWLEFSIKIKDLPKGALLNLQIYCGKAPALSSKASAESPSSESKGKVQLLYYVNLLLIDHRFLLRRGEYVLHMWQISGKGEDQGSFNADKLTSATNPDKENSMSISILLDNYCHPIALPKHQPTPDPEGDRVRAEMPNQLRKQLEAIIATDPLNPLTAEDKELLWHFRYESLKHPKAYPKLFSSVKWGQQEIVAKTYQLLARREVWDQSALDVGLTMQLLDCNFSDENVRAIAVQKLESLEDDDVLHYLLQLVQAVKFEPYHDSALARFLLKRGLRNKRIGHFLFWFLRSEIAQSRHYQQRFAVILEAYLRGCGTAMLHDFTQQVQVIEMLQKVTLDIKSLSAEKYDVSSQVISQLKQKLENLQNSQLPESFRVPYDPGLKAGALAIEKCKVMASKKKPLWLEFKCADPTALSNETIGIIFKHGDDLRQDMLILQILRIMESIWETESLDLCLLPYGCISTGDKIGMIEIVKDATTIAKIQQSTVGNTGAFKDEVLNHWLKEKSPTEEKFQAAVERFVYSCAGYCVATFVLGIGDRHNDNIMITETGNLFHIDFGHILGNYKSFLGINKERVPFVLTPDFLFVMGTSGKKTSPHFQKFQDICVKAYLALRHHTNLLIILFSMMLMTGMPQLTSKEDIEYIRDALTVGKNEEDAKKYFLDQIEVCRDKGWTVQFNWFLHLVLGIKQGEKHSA

One may read the AUC as the area under the concentration-time curve, a measure of exposure. A low value points to less exposure. A word on the IC50: it is the concentration that gives 50% inhibition. The term Papp A→B denotes how fast a substance crosses the layer from the apical side. In general, logD refers to lipophilicity at a set pH, counting ionised and neutral species. Lower therefore signals a more hydrophilic compound. `CN(CCO)C(=O)c1cc(C2CCCN2c2cc(F)cc(F)c2)c2oc(N3CCOCC3)cc(=O)c2c1` (racemic) showed an AUC in data set [1] of 0.3 µM·h. In addition, the values for the IC50 in data set [2] and in data set [6] were 870 nM and 2 nM, respectively. The hepatocyte CLint in data set [3] was found to be 4 µL/min/1e6 cells. Further, in [4], the Papp A→B was 2.6 ×10⁻⁶ cm/s. The pH-dependent lipophilicity (logD) in [5] was determined as 2.

On to `CN(C)C(=O)c1cc(C2CCCN2c2cc(F)cc(F)c2)c2oc(N3CCOCC3)cc(=O)c2c1` (racemic), for which the AUC in data set [1] came out at 2.4 µM·h. The IC50 in [2] was 150 nM; in [6], 1.2 nM. Further, the hepatocyte CLint in [3] came to 17 µL/min/1e6 cells. For the same molecule, in data set [4], the Papp A→B amounted to 33 ×10⁻⁶ cm/s. The logD in [5] stood at 2.7.

In the case of `O=C(c1cc(C2CCCN2c2cc(F)cc(F)c2)c2oc(N3CCOCC3)cc(=O)c2c1)N1CCC(O)CC1` (racemic), the IC50 amounted to 630 nM in data set [2] and 3 nM in [6]. Also, the hepatocyte CLint in [3] is below 3 µL/min/1e6 cells. The molecule further returned a logD in data set [5] of 2.3.

With `CN(C)C(=O)c1cc([C@H]2CCCN2c2ccc(F)cc2)c2oc(N3CCOCC3)cc(=O)c2c1`, the Ratio IC50 in the data set filed under Homo sapiens was 50. In addition, the AUC in data set [1] was 1 µM·h. Besides, the IC50 in data set [7] came to 6.7 nM; in data set [8], 330 nM; in data set [9], 24 nM; in data set [2], 180 nM; in data set [10], 8.2 nM; in data set [6], 3.4 nM. The hepatocyte CLint in data set [3] was 14 µL/min/1e6 cells.

For `CN(C)C(=O)c1cc([C@H]2CCCN2c2cccc(F)c2)c2oc(N3CCOCC3)cc(=O)c2c1`, the IC50 in data set [2] is 91 nM; in [6], 1.2 nM. The hepatocyte CLint in [3] amounted to 15 µL/min/1e6 cells. Besides, the logD in data set [5] worked out at 2.5.

Consider `CN1CCN(C(=O)c2cc([C@H]3CCCN3c3cc(F)cc(F)c3)c3oc(N4CCOCC4)cc(=O)c3c2)CC1`, for which the concentration for half-maximal inhibition (IC50) in data set [2] was 250 nM; in data set [6] it was 2.3 nM. In addition, the hepatocyte CLint in data set [3] was determined as 11 µL/min/1e6 cells. In addition, the Papp A→B in [4] turned out to be 3.3 ×10⁻⁶ cm/s. For the same molecule, the pH-dependent lipophilicity (logD) in data set [5] turned out to be 2.3.

Usually bioavailability stands for dose-corrected exposure relative to a reference, in per cent. Read a low bioavailability as little systemic uptake. As a reminder, the fraction unbound is free concentration divided by total concentration. Take `O=C(c1cc([C@H]2CCCN2c2cccc(F)c2)c2oc(N3CCOCC3)cc(=O)c2c1)N1CCOCC1`: the area under the curve (AUC) in data set [1] was found to be 1.7 µM·h. For the same molecule, the 50% inhibitory concentration (IC50) in data set [7] turned out to be 6.1 nM; in [8] it was 340 nM; in [9] it was 19 nM; in [2], 300 nM; in data set [10], 5.1 nM; in [6], 2.8 nM. Moreover, the hepatocyte CLint in [11] turned out to be 134 µL/min/1e6 cells; in data set [3], 6 µL/min/1e6 cells. For the same molecule, the Vd in data set [12] stood at 0.9 L/kg. In data set [13], this molecule yielded a bioavailability of 18%. The Papp A→B in [4] was 14 ×10⁻⁶ cm/s. Moreover, the logD in data set [5] stood at 2.2. The fraction unbound in [14] is 0.11. Besides, in data set [15], the clearance worked out at 47 mL/min/kg.

The molecule `CN(C)C(=O)c1cc(C2CCCN2c2ccccc2)c2oc(N3CCOCC3)cc(=O)c2c1` (racemic) registered an AUC in [1] of 6 µM·h. Further, in data set [2], the IC50 is 480 nM. Besides, the hepatocyte CLint in data set [3] amounted to 11 µL/min/1e6 cells.

On to `Cc1cc([C@@H](C)Nc2ccccc2)c2nc(N3CCOCC3)cc(=O)n2c1`, for which the logD in data set [5] is 3.6.

Take `O=C(c1cc(C2CCCN2c2ccc(F)cc2)c2oc(N3CCOCC3)cc(=O)c2c1)N1CCOCC1` (single isomer, unassigned): the IC50 in data set [2] was determined as 1200 nM; in data set [6], 4.5 nM. Besides, the hepatocyte CLint in [3] came out at 8 µL/min/1e6 cells. In data set [5], this molecule came in with a logD of 2.2.
